From ChEMBL document CHEMBL4011617, “Ugi Reaction-Derived α-Acyl Aminocarboxamides Bind to Phosphatidylinositol 3-Kinase-Related Kinases, Inhibit HSF1-Dependent Heat Shock Response, and Induce Apoptosis in Multiple Myeloma Cells” (J Med Chem, 2017)
Active and inactive are the calls of the source. The rule behind the calls is not given here.

Legend:
[1] = target: Serine/threonine-protein phosphatase 6 regulatory subunit 1 (Homo sapiens) (UniProt Q9UPN7); test: Binding affinity to PP6R1 protein in human INA-6 cells after 3 hrs by nanoLC-MS/MS method; assay type: cell-based
In short: (§1)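 The biotinylated inhibitor was loaded on streptavidin beads, with empty beads as the control. Eluates were trypsin-digested and run by nanoLC-MS/MS. Inhibitor/control ratios came from label-free quantification, taken as medians of five biological replicates. Enrichment was called at Benjamini-Hochberg-adjusted limma p < 0.02.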

INA-6 [2] = test: Inhibition of heat shock response in human INA-6 cells assessed as reduction in HSF-1 mediated upregulation of the heat shock protein HSP27 at 50 uM preincubated for 4 hrs followed by HSP90 inhibitor and HSR inducer NVP-AUY922 addition measured after 4 hrs by Western blot method; assay type: functional, cell-based
In short: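 INA-6 myeloma cells pretreated with test compound for 4 h, then co-treated with the HSP90 inhibitor/HSR inducer NVP-AUY922 for a further 4 h. Cells harvested; HSP72, HSP27, HSF1 or phospho-HSF1 probed by Western blot with β-actin as loading control. DMSO-only cells were the negative control; NVP-AUY922-only cells were the positive control.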

Peflin (Homo sapiens) = Peflin (Homo sapiens) (UniProt Q9UBV8); test: Binding affinity to PEF1 protein in human INA-6 cells after 3 hrs by nanoLC-MS/MS method; assay type: cell-based; in short: as §1
[3] = target: Conserved oligomeric Golgi complex subunit 6 (Homo sapiens) (UniProt Q9Y2V7); test: Binding affinity to COG6 in human INA-6 cells after 3 hrs by nanoLC-MS/MS method; assay type: cell-based; in short: as §1
[4] = target: Programmed cell death protein 6 (Homo sapiens) (UniProt O75340); test: Binding affinity to PDCD6 protein in human INA-6 cells after 3 hrs by nanoLC-MS/MS method; assay type: cell-based; in short: as §1
[5] = target: MICOS complex subunit MIC25 (Homo sapiens) (UniProt Q9BRQ6); test: Binding affinity to MICOS complex subunit MIC25 in human INA-6 cells after 3 hrs by nanoLC-MS/MS method; assay type: cell-based; in short: as §1
[6] = target: CCR4-NOT transcription complex subunit 3 (Homo sapiens) (UniProt O75175); test: Binding affinity to CCR4-NOT transcription complex subunit 3 in human INA-6 cells after 3 hrs by nanoLC-MS/MS method; assay type: cell-based; in short: as §1
INA-6 [7] = test: Inhibition of heat shock response in human INA-6 cells assessed as reduction in HSF-1 mediated upregulation of the heat shock protein HSP72 at 50 uM preincubated for 4 hrs followed by HSP90 inhibitor and HSR inducer NVP-AUY922 addition measured after 4 hrs by ELISA; assay type: functional, cell-based
In short: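 HSP72 quantified by ELISA in the same protein lysates used for Western blots. INA-6 cells received compound for 4 h, then NVP-AUY922 co-treatment for 4 h more to stimulate HSF1. DMSO-only and NVP-AUY922-only cells served as negative and positive controls.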

[8] = target: CCR4-NOT transcription complex subunit 1 (Homo sapiens) (UniProt A5YKK6); test: Binding affinity to CCR4-NOT transcription complex subunit 1 in human INA-6 cells after 3 hrs by nanoLC-MS/MS method; assay type: cell-based; in short: as §1
[9] = target: Serine/threonine-protein phosphatase 6 regulatory ankyrin repeat subunit A (Homo sapiens) (UniProt O15084); test: Binding affinity to serine/threonine-protein phosphatase 6 regulatory ankyrin repeat subunit A in human INA-6 cells after 3 hrs by nanoLC-MS/MS method; assay type: cell-based; in short: as §1
[10] = target: Protein CIP2A (Homo sapiens) (UniProt Q8TCG1); test: Binding affinity to CIP2A protein in human INA-6 cells after 3 hrs by nanoLC-MS/MS method; assay type: cell-based; in short: as §1
INA-6 [11] = test: Inhibition of heat shock response in human INA-6 cells assessed as reduction in HSF-1 mediated upregulation of the heat shock protein HSP27 at 50 uM preincubated for 4 hrs followed by HSP90 inhibitor and HSR inducer NVP-AUY922 addition measured after 4 hrs by ELISA; assay type: functional, cell-based
[12] = target: Protein MON2 homolog (Homo sapiens) (UniProt Q7Z3U7); test: Binding affinity to MON2 protein in human INA-6 cells after 3 hrs by nanoLC-MS/MS method; assay type: cell-based; in short: as §1
[13] = target: Survival motor neuron protein (Homo sapiens) (UniProt Q16637); test: Binding affinity to survival motor neuron protein in human INA-6 cells after 3 hrs by nanoLC-MS/MS method; assay type: cell-based; in short: as §1
[14] = target: DNA-dependent protein kinase catalytic subunit (Homo sapiens) (UniProt P78527); test: Binding affinity to PRKDC protein in human INA-6 cells after 3 hrs by nanoLC-MS/MS method; assay type: cell-based; in short: as §1
[15] = target: DNA-dependent protein kinase catalytic subunit (Homo sapiens) (UniProt P78527); test: Binding affinity to PRKDC protein in human INA-6 cells after 3 hrs by Western blot method; assay type: cell-based
In short: (§2)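 INA-6 lysate was incubated with compound-coupled streptavidin beads or with beads only as the control. Captured-protein eluates were Western blotted with specific antibodies against DNA-PK, ATM, ATR or mTOR. H2AX staining or Ponceau S served as loading controls.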

[16] = target: Serine/threonine-protein kinase mTOR (Homo sapiens) (UniProt P42345); test: Binding affinity to mTOR protein in human INA-6 cells after 3 hrs by Western blot method; assay type: cell-based; in short: as §2
[17] = target: Serine-protein kinase ATM (Homo sapiens) (UniProt Q13315); test: Binding affinity to ATM protein in human INA-6 cells after 3 hrs by Western blot method; assay type: cell-based; in short: as §2
[18] = target: Serine/threonine-protein kinase ATR (Homo sapiens) (UniProt Q13535); test: Binding affinity to ATR protein in human INA-6 cells after 3 hrs by Western blot method; assay type: cell-based; in short: as §2

DNA-dependent protein kinase catalytic subunit (Homo sapiens), sequence (P78527 whole entry): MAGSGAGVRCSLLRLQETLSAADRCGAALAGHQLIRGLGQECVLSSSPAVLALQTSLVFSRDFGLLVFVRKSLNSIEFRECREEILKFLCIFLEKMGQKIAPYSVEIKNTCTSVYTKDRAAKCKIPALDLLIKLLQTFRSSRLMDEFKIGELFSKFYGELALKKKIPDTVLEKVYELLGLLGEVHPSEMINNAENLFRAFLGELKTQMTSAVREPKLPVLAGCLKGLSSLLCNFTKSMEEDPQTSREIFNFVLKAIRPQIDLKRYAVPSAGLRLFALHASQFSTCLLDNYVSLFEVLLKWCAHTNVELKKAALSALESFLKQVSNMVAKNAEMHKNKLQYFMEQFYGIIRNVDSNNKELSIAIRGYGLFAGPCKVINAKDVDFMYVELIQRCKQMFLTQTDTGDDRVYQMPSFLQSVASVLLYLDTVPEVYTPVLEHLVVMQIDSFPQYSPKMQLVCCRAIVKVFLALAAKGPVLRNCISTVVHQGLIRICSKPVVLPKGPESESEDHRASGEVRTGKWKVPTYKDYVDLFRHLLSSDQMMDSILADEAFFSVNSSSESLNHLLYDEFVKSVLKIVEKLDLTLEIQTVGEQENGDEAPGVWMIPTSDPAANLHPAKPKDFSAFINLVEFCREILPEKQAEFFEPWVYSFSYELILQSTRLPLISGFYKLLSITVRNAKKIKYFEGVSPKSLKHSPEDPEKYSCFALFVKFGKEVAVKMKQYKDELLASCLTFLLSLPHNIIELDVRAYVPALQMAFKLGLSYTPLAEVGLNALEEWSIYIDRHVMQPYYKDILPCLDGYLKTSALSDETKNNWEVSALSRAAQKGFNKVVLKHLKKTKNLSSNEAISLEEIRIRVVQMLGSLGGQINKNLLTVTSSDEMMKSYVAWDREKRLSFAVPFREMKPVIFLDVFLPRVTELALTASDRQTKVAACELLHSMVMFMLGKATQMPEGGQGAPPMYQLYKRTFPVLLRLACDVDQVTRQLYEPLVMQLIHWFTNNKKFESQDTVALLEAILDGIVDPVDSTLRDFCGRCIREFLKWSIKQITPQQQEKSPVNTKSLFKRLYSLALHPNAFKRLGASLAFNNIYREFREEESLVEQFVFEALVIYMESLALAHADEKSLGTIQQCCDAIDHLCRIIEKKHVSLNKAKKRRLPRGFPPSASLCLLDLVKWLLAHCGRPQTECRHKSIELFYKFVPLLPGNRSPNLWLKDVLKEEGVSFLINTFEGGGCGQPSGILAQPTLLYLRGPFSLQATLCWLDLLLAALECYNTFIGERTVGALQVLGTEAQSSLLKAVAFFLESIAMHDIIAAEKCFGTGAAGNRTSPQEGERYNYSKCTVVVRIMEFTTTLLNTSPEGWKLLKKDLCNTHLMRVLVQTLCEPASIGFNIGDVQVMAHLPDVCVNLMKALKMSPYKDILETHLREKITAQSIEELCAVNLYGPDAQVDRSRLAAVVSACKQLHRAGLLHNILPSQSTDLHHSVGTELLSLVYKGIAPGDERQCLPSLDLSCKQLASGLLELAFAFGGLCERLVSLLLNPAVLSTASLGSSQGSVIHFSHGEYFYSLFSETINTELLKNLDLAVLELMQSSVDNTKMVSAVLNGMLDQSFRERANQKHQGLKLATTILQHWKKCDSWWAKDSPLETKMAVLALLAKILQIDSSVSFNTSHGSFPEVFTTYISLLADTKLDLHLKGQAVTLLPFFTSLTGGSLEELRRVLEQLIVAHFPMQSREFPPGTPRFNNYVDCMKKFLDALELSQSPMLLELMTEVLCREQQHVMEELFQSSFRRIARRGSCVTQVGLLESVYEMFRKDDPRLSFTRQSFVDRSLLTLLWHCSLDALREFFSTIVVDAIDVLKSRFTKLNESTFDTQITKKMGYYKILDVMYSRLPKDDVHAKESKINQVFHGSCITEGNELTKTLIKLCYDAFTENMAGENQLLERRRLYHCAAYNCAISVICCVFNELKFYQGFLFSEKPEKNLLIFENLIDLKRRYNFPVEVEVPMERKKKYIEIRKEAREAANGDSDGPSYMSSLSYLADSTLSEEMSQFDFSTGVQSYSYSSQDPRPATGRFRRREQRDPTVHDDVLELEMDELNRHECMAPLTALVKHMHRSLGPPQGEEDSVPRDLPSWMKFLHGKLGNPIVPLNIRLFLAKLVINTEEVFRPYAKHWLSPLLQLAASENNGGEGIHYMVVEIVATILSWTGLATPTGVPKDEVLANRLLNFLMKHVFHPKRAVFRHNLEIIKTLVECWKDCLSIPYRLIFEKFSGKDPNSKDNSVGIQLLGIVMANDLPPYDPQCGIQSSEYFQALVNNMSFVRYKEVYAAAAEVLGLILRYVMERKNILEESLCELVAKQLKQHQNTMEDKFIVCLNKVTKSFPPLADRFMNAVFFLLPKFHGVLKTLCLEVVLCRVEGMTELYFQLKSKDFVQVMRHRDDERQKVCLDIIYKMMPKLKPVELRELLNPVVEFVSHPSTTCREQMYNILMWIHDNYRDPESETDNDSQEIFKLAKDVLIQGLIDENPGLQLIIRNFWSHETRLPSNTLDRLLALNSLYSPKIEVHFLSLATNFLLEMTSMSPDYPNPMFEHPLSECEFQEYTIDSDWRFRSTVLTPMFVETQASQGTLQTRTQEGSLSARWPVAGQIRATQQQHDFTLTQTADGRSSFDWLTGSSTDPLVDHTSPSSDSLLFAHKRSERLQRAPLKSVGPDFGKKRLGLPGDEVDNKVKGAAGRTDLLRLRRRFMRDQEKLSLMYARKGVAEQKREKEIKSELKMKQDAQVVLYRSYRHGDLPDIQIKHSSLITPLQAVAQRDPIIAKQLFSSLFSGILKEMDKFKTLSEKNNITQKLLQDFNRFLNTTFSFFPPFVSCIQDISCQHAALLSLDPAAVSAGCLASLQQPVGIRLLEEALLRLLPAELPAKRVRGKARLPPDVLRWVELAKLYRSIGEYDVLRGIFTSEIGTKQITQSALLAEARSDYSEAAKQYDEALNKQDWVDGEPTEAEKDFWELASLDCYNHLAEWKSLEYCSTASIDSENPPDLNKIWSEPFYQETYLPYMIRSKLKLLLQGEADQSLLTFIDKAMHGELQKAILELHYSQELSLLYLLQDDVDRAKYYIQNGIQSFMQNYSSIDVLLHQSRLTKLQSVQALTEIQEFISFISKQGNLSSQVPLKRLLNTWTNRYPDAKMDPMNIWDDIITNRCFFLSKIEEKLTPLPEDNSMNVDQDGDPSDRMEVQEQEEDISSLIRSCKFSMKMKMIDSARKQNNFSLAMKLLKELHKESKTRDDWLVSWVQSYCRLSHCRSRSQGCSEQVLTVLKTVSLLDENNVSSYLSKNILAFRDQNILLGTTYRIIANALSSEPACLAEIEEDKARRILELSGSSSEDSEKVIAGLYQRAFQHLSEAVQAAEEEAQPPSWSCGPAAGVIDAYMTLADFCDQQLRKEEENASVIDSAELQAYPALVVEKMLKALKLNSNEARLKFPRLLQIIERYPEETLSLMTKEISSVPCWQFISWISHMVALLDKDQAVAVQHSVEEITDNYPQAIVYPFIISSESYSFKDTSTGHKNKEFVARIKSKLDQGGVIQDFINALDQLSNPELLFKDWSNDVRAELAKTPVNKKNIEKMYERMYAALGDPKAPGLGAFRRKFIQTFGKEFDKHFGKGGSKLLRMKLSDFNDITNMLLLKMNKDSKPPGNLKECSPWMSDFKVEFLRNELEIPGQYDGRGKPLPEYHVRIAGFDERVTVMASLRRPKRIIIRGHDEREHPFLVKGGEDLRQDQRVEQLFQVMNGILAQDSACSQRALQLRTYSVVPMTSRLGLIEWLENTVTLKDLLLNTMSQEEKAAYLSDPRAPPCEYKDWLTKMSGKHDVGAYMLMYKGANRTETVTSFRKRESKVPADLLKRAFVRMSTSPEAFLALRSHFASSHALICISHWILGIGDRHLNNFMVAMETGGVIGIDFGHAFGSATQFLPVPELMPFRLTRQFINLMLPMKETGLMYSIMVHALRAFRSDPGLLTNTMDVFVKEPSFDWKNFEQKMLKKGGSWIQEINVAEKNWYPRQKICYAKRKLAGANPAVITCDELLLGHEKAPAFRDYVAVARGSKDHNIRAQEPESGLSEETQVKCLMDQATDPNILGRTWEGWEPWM
Peflin (Homo sapiens), sequence (Q9UBV8 whole entry): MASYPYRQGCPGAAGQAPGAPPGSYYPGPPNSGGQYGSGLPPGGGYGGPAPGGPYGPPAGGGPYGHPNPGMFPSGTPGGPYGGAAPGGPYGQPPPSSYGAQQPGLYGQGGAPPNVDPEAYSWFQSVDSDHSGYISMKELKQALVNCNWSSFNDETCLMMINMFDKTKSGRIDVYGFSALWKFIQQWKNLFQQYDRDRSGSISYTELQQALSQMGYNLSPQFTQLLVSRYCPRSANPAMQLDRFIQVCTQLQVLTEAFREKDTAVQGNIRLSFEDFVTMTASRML
Programmed cell death protein 6 (Homo sapiens), sequence (O75340 whole entry): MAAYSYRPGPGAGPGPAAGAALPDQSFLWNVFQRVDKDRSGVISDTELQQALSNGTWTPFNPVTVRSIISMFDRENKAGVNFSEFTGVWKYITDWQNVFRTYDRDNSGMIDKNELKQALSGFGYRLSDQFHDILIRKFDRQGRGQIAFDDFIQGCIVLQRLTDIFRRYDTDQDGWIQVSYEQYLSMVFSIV
Survival motor neuron protein (Homo sapiens), sequence (Q16637 whole entry): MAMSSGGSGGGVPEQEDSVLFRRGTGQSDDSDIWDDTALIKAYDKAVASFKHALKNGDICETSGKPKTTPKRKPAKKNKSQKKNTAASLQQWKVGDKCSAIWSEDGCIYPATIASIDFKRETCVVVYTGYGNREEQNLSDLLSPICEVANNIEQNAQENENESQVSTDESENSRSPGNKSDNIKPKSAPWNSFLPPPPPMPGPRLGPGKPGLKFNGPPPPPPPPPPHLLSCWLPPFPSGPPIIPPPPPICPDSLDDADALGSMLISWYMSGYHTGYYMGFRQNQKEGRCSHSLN

Activity [1] | Activity (Peflin (Homo sapiens)) | Activity [3] | Activity [5] | Activity [6] | Activity [8] | Activity [9] | Activity [10] | Activity [12] | Activity [14] | Activity [15] | Activity [16] | Activity [17] | Activity [18] | SMILES | activity call (active/not active) for inhibition of HSP27 upregulation (INA-6 [2]) | Activity [4] | HSP72 upregulation inhibition (active/not active) (INA-6 [7]) | heat shock response inhibition (active/not active) (INA-6 [11]) | Activity [13]
Active | Active | Active | Active | Active | Active | Active | Active | Active | Active |  |  |  |  | O=C(CCCC[C@@H]1SC[C@@H]2NC(=O)N[C@@H]21)NCCOCCOCCNCCOc1ccc(C(C(=O)NCc2ccccc2)N(C(=O)CCc2ccccc2)C2CC2)cc1 (mixture of isomers) | inactive | Active | inactive | inactive | Active
Active | Active | Active | Active | Active | Active | Active | Active | Active | Active | Active | Active | Active | Active | O=C(CCCC[C@@H]1SC[C@@H]2NC(=O)N[C@@H]21)NCCOCCOCCNCCOc1ccc(C(C(=O)NCc2ccccc2)N(C(=O)CCc2ccc(O)cc2)C2CC2)cc1 (mixture of isomers) | inactive | Active | inactive | inactive | Active
